The source of these data is ChEMBL document CHEMBL1129351, “Hypoxia-selective antitumor agents. 14. Synthesis and hypoxic cell cytotoxicity of regioisomers of the hypoxia-selective cytotoxin 5-[N,N-bis(2-chloroethyl)amino]-2,4-dinitrobenzamide” (J Med Chem, 1996).

For test [1], the system named is CHO-AA8. Nature of the test: Compound was tested for the concentration required to reduce cell survival under hypoxic conditions, using the cell line AA8 in the clonogenic assay. The class given is functional, Cricetulus griseus. Put shortly:
(§1)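 Clonogenic assay on early-plateau Chinese hamster cells, grown in spinner flasks (AA8 to 10⁶/mL, UV4 to 6 × 10⁵/mL) and resuspended in fresh medium. Stirred 10 mL suspensions at 10⁶/mL were exposed to drug for 1 h under continuous 5% CO₂ in N₂; cells and drug solutions were pre-equilibrated under gas for 1 h. C₁₀ = concentration (µM) giving 10% survival relative to controls.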

The test system of test [2] is CHO-AA8. Briefly: Inhibition of growth under aerobic conditions in AA8 cells. Particulars: Cricetulus griseus. The class given is functional, cell-based. Put shortly: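 Growth-inhibition microassay: AA8 cells, 200 per well, were grown 24 h, then exposed aerobically to drug in RMEM with 5% fetal bovine serum for 18 h and washed three times. After a further 78 h they were stained with methylene blue. IC₅₀ = concentration giving 50% growth inhibition relative to controls; means ± SEM, values without SEM from a single determination.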

Test [3] has as its system UV4. Briefly: Compound was tested for the concentration required to reduce cell survival under hypoxic conditions, using the cell line UV4 in the clonogenic assay. The class given is functional, Cricetulus griseus. Put shortly: as §1
Test [4] is described as follows: Potency in clonogenic assay, defined by hypersensitivity factor calculated for UV4 cells versus AA8 cells [IC50(AA8)/IC50(UV4)]. The class given is functional, Cricetulus griseus.
Test [5] can be described thus: The ratio of C10 values in air and N2 using AA8 cell line. The class given is functional, CHO-AA8. The essentials:
(§2)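 Stirred early-plateau suspensions (10⁶/mL) of AA8 or UV4 cells were exposed to drug for 1 h under continuous gassing with 5% CO₂ in air or in N₂, after 1 h pre-equilibration, and then plated for clonogenic survival. C₁₀ (10% survival) was found for each gas phase and the ratio C₁₀(air)/C₁₀(N₂) reported.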

The nature of test [6]: The ratio of C10 values in air and N2 using UV4 cell line. The class given is functional. Put shortly: as §2
Test [7] is described as follows: Potency in clonogenic assay defined by Hypersensitivity factor calculated for AA8 cells versus EMT6 cells [IC50(AA8)/IC50 (EMT6)]. The class given is functional. The essentials: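 Aerobic growth-inhibition microassay run in parallel on AA8 (200/well), UV4 (300/well) and murine mammary EMT6 (75/well) cells. After 24 h growth, cells were given 18 h drug exposure in RMEM/5% FBS, washed, grown a further 78 h, and stained with methylene blue. The hypersensitivity factor is IC₅₀(AA8)/IC₅₀(named line), reported as intraexperiment means ± SEM.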

Test [8] has as its system CHO-AA8. Briefly: Inhibitory activity against AA8 cell growth in aerobic condition after 4 hr of exposure. The class given is functional, cell-based. The following applies: Cricetulus griseus, CHO-AA8, 4 h.

Consider `CN(C)CCNC(=O)c1c([N+](=O)[O-])ccc(N(CCCl)CCCl)c1[N+](=O)[O-]`, for which the C10 in test [1] and in test [3] was 2200 µM throughout. Further, half-maximal inhibition in test [2] (IC50) was put at 426 µM. In addition, the Hypersensitivity factor in test [4] is reported as 2.7; in test [7] it was 3. Also, the Ratio is listed as 2.2 in test [5] and 116 in test [6].
In test [2], `NC(=O)c1cc([N+](=O)[O-])cc([N+](=O)[O-])c1N(CCCl)CCCl` showed an IC50 of 73 µM. Further, the Hypersensitivity factor in test [4] was 4.3; in test [7], 0.7.
Turning to `NC(=O)c1c([N+](=O)[O-])ccc(N(CCCl)CCCl)c1[N+](=O)[O-]`, in test [2], the IC50 was more than 244 µM. In test [4], the Hypersensitivity factor is more than 2.6.
For `O=C(NCC(O)CO)c1cc(N(CCCl)CCCl)c([N+](=O)[O-])cc1[N+](=O)[O-]` (stereo unspecified), the C10 in test [3] was found to be 3600 µM. The Hypersensitivity factor in test [4] was 3.4; in test [7], 2.3. In test [6], the Ratio came out at 8.6.
The compound `NC(=O)c1cc(N(CCCl)CCCl)c([N+](=O)[O-])cc1[N+](=O)[O-]` displayed a C10 in test [3] of 3400 µM. For the same compound, the Hypersensitivity factor was 6.4 in test [4] and 1.1 in test [7]. Moreover, in test [6], the Ratio is recorded as 42.
Take `O=C(NCC(O)CO)c1cc([N+](=O)[O-])cc([N+](=O)[O-])c1N(CCCl)CCCl` (stereo unspecified): the IC50 in test [2] was 500 µM. In addition, the Hypersensitivity factor was 4.9 in test [4] and 1.8 in test [7].
Consider `NC(=O)c1cc([N+](=O)[O-])c(N(CCCl)CCCl)cc1[N+](=O)[O-]`, for which the concentration for half-maximal inhibition (IC50) in test [2] came out at 11 µM. Besides, the Hypersensitivity factor was 2.8 in test [4] and 1.9 in test [7].
In test [2], `CN(C)CCNC(=O)c1cc([N+](=O)[O-])cc([N+](=O)[O-])c1N(CCCl)CCCl` registered an IC50 of 150 µM. Also, the C10 in test [3] was 1100 µM. For the same compound, the Hypersensitivity factor in test [4] was 13; in test [7] it was 2.5. Moreover, the Ratio is more than 2.35 in test [5] and 68 in test [6].
Take `CN(C)CCNC(=O)c1cc(N(CCCl)CCCl)c([N+](=O)[O-])cc1[N+](=O)[O-]`: the C10 in test [1] came out at 1300 µM; in test [3], 400 µM. Further, the Hypersensitivity factor in test [4] is on record as 3.1; in test [7], 6.7. Further, the Ratio was 3.1 in test [5] and 44 in test [6].
With `O=C(NCC(O)CO)c1c([N+](=O)[O-])ccc(N(CCCl)CCCl)c1[N+](=O)[O-]` (stereo unspecified), the IC50 in test [2] was determined as 652 µM. Besides, the Hypersensitivity factor is 2.7 in test [4] and 1.7 in test [7].
Regarding `CN(C)CCNC(=O)c1cc([N+](=O)[O-])c(N(CCCl)CCCl)c([N+](=O)[O-])c1`, the figures for the C10 in test [1] and in test [3] were 270 µM and 250 µM, respectively. The same compound gave a half-inhibitory concentration (IC50) in test [2] of 62 µM. The Hypersensitivity factor was 1.8 in test [4] and 2.1 in test [7]. In addition, the Ratio amounted to 0.96 in test [5] and 1.04 in test [6].
On to `CN(C)CCNC(=O)c1ccc(N(CCCl)CCCl)c([N+](=O)[O-])c1[N+](=O)[O-]`, for which the figures for the C10 in test [1] and in test [3] were 140 µM and 160 µM, respectively. Further, the midpoint of inhibition in test [2], the IC50, lay at 13 µM. For the same compound, the Hypersensitivity factor is listed as 1 in test [4] and 1.2 in test [7]. The results for the Ratio in test [5] and in test [6] were 0.82 and 4, respectively.
With `CN(C)CCNC(=O)c1cc([N+](=O)[O-])c(N(CCCl)CCCl)cc1[N+](=O)[O-]`, the C10 in test [1] was determined as 120 µM; in test [3], 12 µM. Moreover, half-maximal inhibition in test [2] (IC50) required 12 µM. The figures for the Hypersensitivity factor in test [4] and in test [7] were 13 and 5.8, respectively. Also, the Ratio in test [5] is given as 3.2; in test [6] it was 7.5.
In the case of `NC(=O)c1cc([N+](=O)[O-])c(N(CCCl)CCCl)c([N+](=O)[O-])c1`, in test [2], the IC50 stood at 97 µM. Besides, the Hypersensitivity factor is 1.5 in test [4] and 1.3 in test [7].
For `CN(C)CCNC(=O)c1cc([N+](=O)[O-])c([N+](=O)[O-])cc1N(CCCl)CCCl`, the C10 in test [1] is 44 µM; in test [3] it was 18 µM. In test [2], this compound had a half-maximal inhibitory concentration (IC50) of 4 µM. Moreover, the Hypersensitivity factor in test [4] is on record as 1.4; in test [7], 3. Moreover, the Ratio came out at 0.098 in test [5] and 1.8 in test [6].
`O=C(NCC(O)CO)c1cc([N+](=O)[O-])c(N(CCCl)CCCl)c([N+](=O)[O-])c1` (stereo unspecified): the half-maximal inhibitory concentration (IC50) in test [2] was 320 µM. The Hypersensitivity factor is 0.9 in test [4] and 2.3 in test [7].
On to `NC(=O)c1cc([N+](=O)[O-])c([N+](=O)[O-])cc1N(CCCl)CCCl`, for which the IC50 in test [2] worked out at 1.6 µM. The Hypersensitivity factor in test [4] was 0.88; in test [7] it was 0.43.
Turning to `NC(=O)c1cc(N(CCCl)CCCl)c(NO)cc1[N+](=O)[O-]`, it took 180 µM to reach half-maximal inhibition in test [8] (IC50).
The compound `NC(=O)c1ccc(N(CCCl)CCCl)c([N+](=O)[O-])c1[N+](=O)[O-]` came in with a half-inhibitory concentration (IC50) in test [2] of 20 µM. Further, the Hypersensitivity factor in test [4] is reported as 1; in test [7], 3.1.
The corresponding values for `O=C(NCC(O)CO)c1cc([N+](=O)[O-])c(N(CCCl)CCCl)cc1[N+](=O)[O-]` (stereo unspecified) are 81 µM, 12 and 3.5.
The corresponding values for `O=C(NCC(O)CO)c1ccc(N(CCCl)CCCl)c([N+](=O)[O-])c1[N+](=O)[O-]` (stereo unspecified) are 108 µM, 2.3 and 3.
For `O=C(NCC(O)CO)c1cc([N+](=O)[O-])c([N+](=O)[O-])cc1N(CCCl)CCCl` (stereo unspecified), in test [2], the midpoint of inhibition, the IC50, lay at 73 µM. The Hypersensitivity factor was 1.5 in test [4] and 1.9 in test [7].
